SMILES strings stand for the structures. ≈ marks a conversion by molar mass, not a printed value. Bounds are passed on as bounds.

One assay concerns HepG2. In words: Cytotoxicity against human HepG2 cells. Type of assay: functional, cell-based. Put shortly:
(§1)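 Panel lines are HepG2 hepatocellular carcinoma, MDA-MB-231 breast carcinoma and A-549 lung carcinoma (human); cytotoxicity evaluated alongside Hep3B and MCF-7 in the same screen.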

In another assay the test system is MDA-MB-231. In words: Cytotoxicity against human MDA-MB-231 cell. Type of assay: functional, cell-based. Put shortly:
as §1

The test system of another assay is A549. In words: Cytotoxicity against human A549 cells. Type of assay: functional, cell-based. Put shortly: as §1
Assay [1] in a line: Cytotoxicity against human Hep3B cells. The format is functional, cell-based, Hep 3B2. Put shortly: (§2)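 Human Hep3B hepatocellular carcinoma and MCF-7 breast carcinoma lines; cytotoxicity reported as IC50 in µg/mL; doxorubicin included as positive control.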
A further assay concerns MCF7. The assay is described as follows: Cytotoxicity against human MCF7 cells. Type of assay: functional, cell-based. Put shortly:
as §2

Consider `COCC1=C2/C(=C\[C@@]3(C)CC[C@](O)(O3)[C@@](C)(O)C[C@@H]2OC(C)=O)OC1=O`, for which the IC50 in the assay on HepG2, in the assay with MDA-MB-231 and with A549 was over 5 µg/mL throughout.
`COCC1=C2[C@@H](OC(C)=O)C[C@@](C)(OC(C)=O)[C@@]3(O)CC[C@@](C)(O)[C@H](OC(C)=O)[C@@]23OC1=O`: the IC50 in the assay with HepG2, in the assay on MDA-MB-231 and with A549 was over 5 µg/mL throughout.
For `COc1cccc2c1C(=O)c1c(O)c3c(c(O)c1C2=O)C[C@@](O)(C(=O)CO)C[C@@H]3O[C@H]1C[C@H](N)[C@H](O)[C@H](C)O1` [DOXORUBICIN], it took 0.06 µg/mL (≈ 0.11 µM) to reach half-maximal inhibition in assay [1] (IC50).
Turning to `CC(=O)OCC1=C2/C(=C\[C@@]3(C)CC[C@](O)(O3)[C@@](C)(O)C[C@@H]2O)OC1=O` [PITOCARPHIN D], the IC50 with HepG2, in the assay with MDA-MB-231 and in the assay on A549 was over 5 µg/mL each time.
Take `CC(=O)OCC1=C2[C@@H](OC(C)=O)C[C@@]3(C)O[C@]2(C[C@](C)(O)CCC3=O)OC1=O` [SPICATOLIDE A]: the IC50 in the assay with HepG2, with MDA-MB-231 and with A549 was over 5 µg/mL throughout.
With `C/C=C(\C)C(=O)O[C@H]1C[C@](C)(O)[C@]2(O)CC[C@](C)(/C=C3/OC(=O)C(COC)=C31)O2` [SPICATOLIDE E], the IC50 with HepG2, with MDA-MB-231 and in the assay on A549 was over 5 µg/mL each time.
For the molecule `COCC1=C2[C@@H](O)C[C@@]3(C)O[C@]2(C[C@](C)(O)CCC3=O)OC1=O` [SPICATOLIDE F], the IC50 with HepG2 was over 5 µg/mL; in assay [1] it was 3.2 µg/mL (≈ 9.81 µM); in the assay on MCF7 it was 2.4 µg/mL (≈ 7.35 µM); in the assay with MDA-MB-231, over 5 µg/mL; in the assay on A549 it was over 5 µg/mL.
For the molecule `COCC1=C2[C@@H](OC(C)=O)C[C@@]3(C)O[C@@]2(OC1=O)[C@H](O)[C@@]1(C)CC[C@]3(O)O1` [SPICATOLIDE G], the IC50 with HepG2 was over 5 µg/mL; in assay [1], 6.1 µg/mL (≈ 15.9 µM); in the assay on MCF7, 4.8 µg/mL (≈ 12.5 µM); with MDA-MB-231, over 5 µg/mL; in the assay on A549 it was over 5 µg/mL.
For `C=C1CC[C@@H]2[C@H](OC(=O)[C@H]2C)[C@H]2[C@H](C)OC(=O)C[C@@H]12` [SPICATOLIDE H], the IC50 in the assay on HepG2, in the assay on MDA-MB-231 and in the assay with A549 was over 5 µg/mL each time.
For `COCC1=C2/C(=C\[C@@]3(C)CC[C@](O)(O3)[C@@](C)(O)C[C@@H]2O)OC1=O` [SPICATOLIDES D], the IC50 in the assay with HepG2 is over 5 µg/mL; in assay [1] it was 4.8 µg/mL (≈ 14.7 µM); in the assay with MCF7 it was 5.1 µg/mL (≈ 15.6 µM); with MDA-MB-231, over 5 µg/mL; in the assay on A549, over 5 µg/mL.

A word on the IC50: it is the concentration that gives 50% inhibition. Higher therefore signals weaker potency.

The record behind these values is ChEMBL document CHEMBL1141338, “Cytotoxic sesquiterpene lactones from Pseudoelephantopus spicatus” (J Nat Prod, 2007).
